Experimental data: ChEMBL document CHEMBL1629663, “Postantibiotic effects of telavancin against 16 gram-positive organisms” (Antimicrob Agents Chemother, 2009)
In brackets after ≈: the same amount, converted by molar mass.

Columns and labels:
Staphylococcus aureus [1] = experiment: Antimicrobial activity against heterogenous vancomycin-intermediate-, methicillin-resistant Staphylococcus aureus 873 by microdilution method; type: functional
Staphylococcus aureus [2] = experiment: Antimicrobial activity against vancomycin-susceptible-, methicillin-resistant Staphylococcus aureus 1307 assessed as time required to induce post antibiotic sub-MIC effect at 0.4 times MIC […] by plate counting method; type: functional
Procedure, shortened: (§1)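 After 1 h preexposure to 10× MIC at 35°C and 1:1,000 dilution, cultures were split, and drug was re-added to final 0.2, 0.3 or 0.4× MIC, with a drug-free tube. Viable counts were taken every 2 h until McFarland 1 turbidity. Duration was derived from log10 CFU/ml versus time curves. Two experiments were run, each with a new inoculum.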

Staphylococcus aureus [3] = experiment: Antimicrobial activity against heterogenous vancomycin-intermediate-, methicillin-resistant Staphylococcus aureus 618 assessed as time required to induce post antibiotic sub-MIC effect at 0.4 times MIC […] by plate counting method; type: functional
Procedure, shortened: (§2)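 PAE was first induced with 10× MIC for 1 h at 35°C (inoculum about 5 × 10^6 CFU/ml, Mueller-Hinton broth) and ended by 1:1,000 dilution. Cultures were then split and given 0.2, 0.3 or 0.4× MIC, with one tube left without drug. Viable counts were taken before exposure, after dilution, then every 2 h until McFarland no. 1 turbidity. Two separate experiments, each with a new inoculum.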

Staphylococcus aureus [4] = experiment: Antimicrobial activity against vancomycin-intermediate-, methicillin-resistant Staphylococcus aureus 770 assessed as time required to induce post antibiotic sub-MIC effect at 0.4 times MIC […] by plate counting method; type: functional; procedure, shortened: as §2
[5] = Elimination half life in healthy human at 5 mg/kg, iv; type: ADME, organism-based; parameters: dose 5 mg/kg, route intravenous; conditions: in vivo, read-out: beta t1/2
Streptococcus agalactiae = experiment: Antimicrobial activity against Streptococcus agalactiae HMC 5 by microdilution method; type: functional
Staphylococcus aureus [6] = experiment: Antimicrobial activity against vancomycin-intermediate-, methicillin-resistant Staphylococcus aureus 555 assessed as post-antibiotic effect at 10 times MIC pre-exposed to Telavancin for 1 hr by plate counting method; type: functional
Procedure, shortened: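 Viable plate count method in Mueller-Hinton broth. Direct colony suspension inoculum of about 5 × 10^6 CFU/ml was exposed to 10× MIC for 1 h at 35°C in a shaking water bath, then diluted 1:1,000 to remove drug. Counts were taken before exposure, at 0 h, then every 2 h until McFarland no. 1 turbidity. PAE = T − C, the time to a 1 log10 rise versus an unexposed growth control.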

Streptococcus pyogenes [7] = experiment: Antimicrobial activity against Streptococcus pyogenes HMC 414 assessed as post-antibiotic effect at 10 times MIC pre-exposed to Telavancin for 1 hr by plate counting method; type: functional
Procedure, shortened: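 Organisms were suspended in Mueller-Hinton broth from overnight blood agar colonies at about 5 × 10^6 CFU/ml. Cultures were exposed to telavancin at 10× MIC for 1 h at 35°C in a shaking water bath, then diluted 1:1,000 to remove the drug, with an untreated growth control. Viable counts were taken before exposure, at 0 h, then every 2 h until McFarland no. 1 turbidity. PAE = T − C, the time to a 1 log10 rise. Two experiments.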

Staphylococcus aureus [8] = experiment: Antimicrobial activity against heterogenous vancomycin-intermediate-, methicillin-resistant Staphylococcus aureus 873 assessed as time required to induce sub-MIC effect at 0.2 times MIC […] by plate counting method; type: functional
Procedure, shortened: (§3)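 SME, viable plate count method: no prior drug exposure. About 5 × 10^6 CFU/ml in Mueller-Hinton broth at 35°C received 0.2, 0.3 or 0.4× MIC, alongside a drug-free tube. Counts were taken at the start, then every 2 h until McFarland no. 1 turbidity, as log10 CFU/ml against time. Two separate experiments, each with a new inoculum.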

Staphylococcus aureus [9] = experiment: Antimicrobial activity against vancomycin-intermediate-, methicillin-resistant Staphylococcus aureus 770 assessed as time required to induce sub-MIC effect at 0.2 times MIC […] by plate counting method; type: functional; procedure, shortened: as §3
Staphylococcus aureus [10] = experiment: Antimicrobial activity against vancomycin-intermediate-, methicillin-resistant Staphylococcus aureus 1984 assessed as time required to induce sub-MIC effect at 0.2 times MIC […] by plate counting method; type: functional; procedure, shortened: as §3
Enterococcus faecalis = experiment: Antimicrobial activity against Enterococcus faecalis HMC 571 assessed as time required to induce sub-MIC effect at 0.2 times MIC exposed for 2 hrs by plate counting method; type: functional
Procedure, shortened: (§4)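 Unexposed Mueller-Hinton broth cultures (about 5 × 10^6 CFU/ml, 35°C) were handled as in the PA-SME set but without the 10× MIC pre-exposure. They were diluted 1:1,000, then given telavancin at final 0.2, 0.3 or 0.4× MIC, with a drug-free control. Viable counts were taken every 2 h until McFarland no. 1 turbidity. Effect duration comes from log10 CFU/ml-time plots; two separate experiments with new inocula.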

Enterococcus faecium = experiment: Antimicrobial activity against Enterococcus faecium HMC 588 assessed as time required to induce sub-MIC effect at 0.2 times MIC exposed for 2 hrs by plate counting method; type: functional; procedure, shortened: as §4
Staphylococcus aureus [11] = experiment: Antimicrobial activity against vancomycin-susceptible-, methicillin-resistant Staphylococcus aureus 1306 assessed as time required to induce post antibiotic sub-MIC effect at 0.2 times MIC pre-exposed to Telavancin […] by plate counting method; type: functional; procedure, shortened: as §1
Streptococcus pyogenes [12] = experiment: Antimicrobial activity against Streptococcus pyogenes HMC 414 assessed as time required to induce post antibiotic sub-MIC effect at 0.2 times MIC pre-exposed to Telavancin for 2 hrs by plate counting method; type: functional; conditions: in the assay text read “for 1 hr” for “for 2 hrs”
Procedure, shortened: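 Mueller-Hinton broth cultures of about 5 × 10^6 CFU/ml were pre-exposed to telavancin at 10× MIC for 1 h at 35°C, then diluted 1:1,000. Telavancin was re-added to final 0.2, 0.3 or 0.4× MIC, alongside a drug-free tube. Viable counts were taken before exposure, after dilution, then every 2 h until McFarland no. 1 turbidity. Duration comes from log10 CFU/ml-versus-time plots; two separate experiments with fresh inocula.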

Staphylococcus aureus [13] = experiment: Antimicrobial activity against vancomycin-intermediate-, methicillin-resistant Staphylococcus aureus 555 assessed as time required to induce sub-MIC effect at 0.3 times MIC […] by plate counting method; type: functional; procedure, shortened: as §3
Staphylococcus aureus [14] = experiment: Antimicrobial activity against vancomycin-susceptible-, methicillin-resistant Staphylococcus aureus 1307 assessed as time required to induce post antibiotic sub-MIC effect at 0.3 times MIC […] by plate counting method; type: functional; procedure, shortened: as §1
Staphylococcus aureus [15] = experiment: Antimicrobial activity against vancomycin-resistant-, methicillin-resistant Staphylococcus aureus 510 assessed as time required to induce post antibiotic sub-MIC effect at 0.3 times MIC […] by plate counting method; type: functional; procedure, shortened: as §1
Staphylococcus aureus [16] = experiment: Antimicrobial activity against vancomycin-susceptible-, methicillin-resistant Staphylococcus aureus 1306 assessed as time required to induce sub-MIC effect at 0.4 times MIC exposed for 2 hrs by plate counting method; type: functional
Procedure, shortened: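 Sub-MIC effect: cultures not preexposed to drug were diluted and handled as in the PA-SME procedure in Mueller-Hinton broth with final 0.2, 0.3 or 0.4× MIC, plus a drug-free control. Viable plate counts were taken every 2 h until McFarland 1 turbidity. Duration was derived from growth curves. Two experiments were run, each with a new inoculum.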

Staphylococcus aureus [17] = experiment: Antimicrobial activity against vancomycin-resistant-, methicillin-resistant Staphylococcus aureus 510 assessed as time required to induce post antibiotic sub-MIC effect at 0.2 times MIC pre-exposed to Telavancin for 1 hr by plate counting method

SMILES: CCCCCCCCCCNCCN[C@@]1(C)C[C@H](O[C@H]2[C@H](Oc3c4cc5cc3Oc3ccc(cc3Cl)[C@@H](O)[C@@H](NC(=O)[C@@H](CC(C)C)NC)C(=O)N[C@@H](CC(N)=O)C(=O)N[C@H]5C(=O)N[C@H]3C(=O)N[C@H](C(=O)N[C@H](C(=O)O)c5cc(O)c(CNCP(=O)(O)O)c(O)c5-c5cc3ccc5O)[C@H](O)c3ccc(c(Cl)c3)O4)O[C@H](CO)[C@@H](O)[C@@H]2O)O[C@@H](C)[C@H]1O [TELAVANCIN]
- MIC (Staphylococcus aureus [1]): 0.12 µg/mL (≈ 0.0684 µM)
- PAE (Staphylococcus aureus [2]): > 10.5 h
- PAE (Staphylococcus aureus [3]): 10.3 h
- PAE (Staphylococcus aureus [4]): 9.6 h
- half-life [5]: > 7 h
- MIC (Streptococcus agalactiae): 0.12 µg/mL (≈ 0.0684 µM)
- PAE (Staphylococcus aureus [6]): 3.4 h
- PAE (Streptococcus pyogenes [7]): 6.1 h
- PAE (Staphylococcus aureus [8]): 0 h
- PAE (Staphylococcus aureus [9]): 0.7 h
- PAE (Staphylococcus aureus [10]): 1 h
- PAE (Enterococcus faecalis): 0.1 h
- PAE (Enterococcus faecium): 1.2 h
- PAE (Staphylococcus aureus [11]): 2.9 h
- PAE (Streptococcus pyogenes [12]): 8.7 h
- PAE (Staphylococcus aureus [13]): 1.7 h
- PAE (Staphylococcus aureus [14]): > 10.5 h
- PAE (Staphylococcus aureus [15]): 6 h
- PAE (Staphylococcus aureus [16]): 6 h
- PAE (Staphylococcus aureus [17]): 5.6 h
